Results as given in ChEMBL document CHEMBL1126205, “Novel spirosuccinimides with incorporated isoindolone and benzisothiazole 1,1-dioxide moieties as aldose reductase inhibitors and antihyperglycemic agents” (1992).
Each block holds one compound with its values, some of them ahead of it. Calls of active or inactive are those of the source. The rule behind the calls is not given here.

How the values were obtained:
Rattus norvegicus [1] = assay: In vivo galactitol inhibitory activity measured by its ability to inhibit galactitol accumulation in lens at 10 mg/Kg/day; type: functional; conditions: Lens of camera-type eye
Outline: (§1)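 Rats (n = 6) fed 20% galactose for 4 days, with compound given in the diet at the stated mg/kg per day. Galactitol accumulation in lens, sciatic nerve or diaphragm is scored as percent inhibition versus the non-treated group, as means of 3–8 drug-treated tissue samples. Dunnett's multiple comparison test applies; NS means p > 0.05.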

Rattus norvegicus [2] = assay: In vivo galactitol inhibitory activity measured by its ability to inhibit galactitol accumulation in diaphragm at 10 mg/kg/day; type: functional; outline: as §1
[3] = target: Aldo-keto reductase family 1 member B1 (Bos taurus) (UniProt P16116); assay: In vitro aldose reductase inhibitory activity measured by NADPH-dependent inhibition of glyceraldehyde reduction in a partially purified bovine lens preparation at 10E-6 M
Outline: (§2)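 Aldose reductase partially purified from bovine lens. Inhibition of NADPH-dependent glyceraldehyde reduction is measured at the single stated concentration and reported as percent inhibition, the mean of two determinations.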

Rattus norvegicus [4] = assay: In vivo galactitol inhibitory activity measured by its ability to inhibit galactitol accumulation in sciatic nerve at 10 mg/kg/day; type: functional
Outline: (§3)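 Rats (n = 6) fed 20% galactose for 4 days, with compound given in the diet at the stated daily dose. Galactitol accumulation was measured in lens, sciatic nerve and diaphragm, and % inhibition was taken versus the nontreated group. Means are from three to eight drug-treated tissue samples. Dunnett's multiple comparison test was applied, with p > 0.05 reported as not significant.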

[5] = target: Aldo-keto reductase family 1 member B1 (Bos taurus) (UniProt P16116); assay: In vitro aldose reductase inhibitory activity measured by NADPH-dependent inhibition of glyceraldehyde reduction in a partially purified bovine lens preparation at 10E-7 M; outline: as §2
Rattus norvegicus [6] = assay: In vivo galactitol inhibitory activity measured by its ability to inhibit galactitol accumulation in sciatic nerve at 94 mg/kg/day; NS=not significant; type: functional, organism-based; outline: as §3
[7] = target: Aldo-keto reductase family 1 member B1 (Bos taurus) (UniProt P16116); assay: in vitro aldose reductase inhibitory activity measured by NADPH-dependent inhibition of glyceraldehyde reduction in a partially purified bovine lens preparation at 10e -7M conc.; g=no inhibitory activity
Outline: (§4)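 Partially purified aldose reductase from bovine lens. Inhibition of NADPH-dependent glyceraldehyde reduction was measured at a single test concentration. Values are % inhibition of enzymatic activity, mean of two determinations.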

Mus musculus [8] = assay: Antihyperglycemic activity was determined by measuring percent decrease in plasma glucose at 100 mg/kg/day; type: functional
Outline: (§5)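 Male db/db (C57BL/KsJ) mice, 4–6 per group, dosed at 100 mg/kg per day. Plasma glucose of the drug-treated group is expressed as percent decrease relative to a vehicle-treated control group. Values are mean ± SE, with p < 0.05 marked.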

[9] = target: Aldo-keto reductase family 1 member B1 (Bos taurus) (UniProt P16116); assay: in vitro aldose reductase inhibitory activity measured by NADPH-dependent inhibition of glyceraldehyde reduction in a partially purified bovine lens preparation at 10e -6M conc.; outline: as §4
Rattus norvegicus [10] = assay: In vivo galactitol inhibitory activity measured by its ability to inhibit galactitol accumulation in lens at 94 mg/Kg/day; NS=not significant; type: functional, organism-based; conditions: Lens of camera-type eye; outline: as §3
Rattus norvegicus [11] = assay: In vivo galactitol inhibitory activity measured by its ability to inhibit galactitol accumulation in lens at 52 mg/Kg/day; type: functional; conditions: Lens of camera-type eye; outline: as §1
Rattus norvegicus [12] = assay: In vivo galactitol inhibitory activity measured by its ability to inhibit galactitol accumulation in sciatic nerve at 52 mg/Kg/day; type: functional; outline: as §3
Rattus norvegicus [13] = assay: In vivo galactitol inhibitory activity measured by its ability to inhibit galactitol accumulation in lens at 3 mg/Kg/day; NS=Not significant (% Inhibition); type: functional, organism-based; conditions: Lens of camera-type eye; outline: as §1
Rattus norvegicus [14] = assay: In vivo galactitol inhibitory activity measured by its ability to inhibit galactitol accumulation in diaphragm at 52 mg/Kg/day; type: functional; outline: as §1
Mus musculus [15] = assay: Antihyperglycemic activity measured as percent decrease in mice plasma glucose at 100 mg/Kg/day; type: functional; outline: as §5
Rattus norvegicus [16] = assay: In vivo galactitol inhibitory activity measured by its ability to inhibit galactitol accumulation in sciatic nerve at 3 mg/Kg/day; NS=Not significant (% Inhibition); type: functional, organism-based; outline: as §3
Rattus norvegicus [17] = assay: In vivo galactitol inhibitory activity measured by its ability to inhibit galactitol accumulation in diaphragm at 3 mg/Kg/day; type: functional; outline: as §1
Mus musculus [18] = assay: Antihyperglycemic activity measured as percent decrease in mice plasma glucose at 20 mg/Kg/day; type: functional
Outline: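 Male db/db (C57BL/KsJ) mice, 4–6 per group, dosed at the stated mg/kg per day. Plasma glucose is expressed as percent decrease versus the vehicle-treated group. Values are mean ± SE.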

[19] = target: Aldo-keto reductase family 1 member B1 (Bos taurus) (UniProt P16116); assay: In vitro aldose reductase inhibitory activity measured by NADPH-dependent inhibition of glyceraldehyde reduction in a partially purified bovine lens preparation at 10E-5 M; outline: as §2
Rattus norvegicus [20] = assay: In vivo galactitol inhibitory activity measured by its ability to inhibit galactitol accumulation in diaphragm at 101 mg/kg/day; type: functional; outline: as §1
Rattus norvegicus [21] = assay: In vivo galactitol inhibitory activity measured by its ability to inhibit galactitol accumulation in lens at 101 mg/Kg/day; NS=Not significant (% Inhibition); type: functional, organism-based; conditions: Lens of camera-type eye; outline: as §1
Rattus norvegicus [22] = assay: In vivo galactitol inhibitory activity measured by its ability to inhibit galactitol accumulation in sciatic nerve at 101 mg/kg/day; NS=Not significant (% Inhibition); type: functional, organism-based; outline: as §3

inhibition [3]: 66%
inhibition [5]: 32%
Structure (SMILES): O=C1CC2(C(=O)N1)C(=O)N1CCOc3cc(Cl)cc2c31 (centres undefined)
inhibition in vivo at 10 mg/kg/day (Rattus norvegicus [1]): 20%
inhibition in vivo at 10 mg/kg/day (Rattus norvegicus [2]): 88%
inhibition in vivo at 10 mg/kg/day (Rattus norvegicus [4]): 57%

inhibition [7]: inactive
inhibition [9]: 9%
Structure (SMILES): CC1(COc2ccc(CC3SC(=O)NC3=O)cc2)CCCCC1 (centres undefined) [CIGLITAZONE]
inhibition (Rattus norvegicus [6]): inactive
Decrease (Mus musculus [8]): 32%
inhibition (Rattus norvegicus [10]): inactive

inhibition [3]: 74%
inhibition [5]: 29%
Structure (SMILES): CN1C(=O)c2ccc(F)cc2C12CC(=O)NC2=O (centres undefined)
inhibition in vivo at 52 mg/kg/day (Rattus norvegicus [11]): 26%
inhibition in vivo at 52 mg/kg/day (Rattus norvegicus [12]): 71%
inhibition (Rattus norvegicus [13]): inactive
inhibition in vivo at 52 mg/kg/day (Rattus norvegicus [14]): 68%
Decrease (Mus musculus [15]): <15%
inhibition (Rattus norvegicus [16]): inactive
inhibition in vivo at 3 mg/kg/day (Rattus norvegicus [17]): 15%

inhibition [19]: 63%
inhibition [3]: 0%
Structure (SMILES): O=C1CC2(C(=O)N1)c1ccccc1S(=O)(=O)N2Cc1ccc(Cl)c(Cl)c1 (centres undefined)
Decrease (Mus musculus [18]): <15%
Decrease (Mus musculus [15]): 27%

inhibition [3]: 54%
inhibition [5]: 7%
Structure (SMILES): O=C1CC2(C(=O)N1)c1ccccc1C(=O)N2Cc1ccc(Br)cc1F (centres undefined)
inhibition in vivo at 101 mg/kg/day (Rattus norvegicus [20]): 30%
Decrease (Mus musculus [15]): 36%
inhibition (Rattus norvegicus [21]): inactive
inhibition (Rattus norvegicus [22]): inactive
